Source: PubChem (several laboratories)
Only some compounds are listed: those with a hit (about 5.7% of all), similar ones and a draw of the others.
SKKanGAS inh – inhibitors of SKKanGAS S. pyogenes growth in kanamycin (SK-promoter or general growth effect); BacTiter-Glo, 6 h; inhibition, % at 7.5 µM; 300,000 compounds, 1.3% hits; AID 1662;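 active = mean replicate score, as percent of positive control median, at least 50; inconclusive = mean below 50 but one replicate at or above 50; inactive = mean and every replicate below 50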;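 also: strain carries kanamycin resistance gene driven by streptokinase promoter and grows in 40 µg/ml kanamycin; loss of luminescence reflects streptokinase promoter inhibition or plain growth inhibition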
T cruzi inh – blocks replication of Trypanosoma cruzi | inhibition, % (concentration not given with the values) | T. cruzi beta-gal in NIH3T3, luminescence, 90 h | 300,000 compounds, 1.4% hits | AID 1885;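 active = mean inhibition across valid replicates above about 55%, limit read from the data; inconclusive = mean below that limit but half or more replicates reach it; inactive = mean below it, under half of replicates reach it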;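 also: signal also drops with host cell toxicity which is not excluded here; higher percent means less beta-gal luminescence so fewer parasites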
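compound dosing = single 50 nL compound addition per well in DMSO | material = NIH/3T3 host cells with β-galactosidase reporter T. cruzi | input = 5,000 host fibroblasts per well | timing = ≥90 h infection period, 3 h prior cell attachment | read-out basis = percent inhibition of parasite-derived β-gal signal | detection = GalScreen β-gal luminescence, detergent lysis, 60 min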
Beta apoptosis – blocks beta cell apoptosis; protection from apoptosis, % (test concentration not listed); 300,000 compounds, 0.8% hits; INS-1E cytokine-induced death, ATP luminescence, 48 h; percent of positive-control rescue, neutral wells zero;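 active = Every replicate reaches about 75%, or at least half do and their mean reaches it too, limit read from the data; inconclusive = At least half of replicates reach the limit but their mean does not; inactive = Under half of replicates reach the limit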;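 also: higher means more ATP so stronger rescue from cytokine killing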
CSC inhib – cancer stem cell inhibition; inhibition, % at 7.5 µM; 300,000 compounds, 1.1% hits; cancer stem cell-like cells viability, luminescence; in the data active = inhibition above about 75%; inconclusive = no clear call, values can overlap the other calls; tested in HMLE shEcad cells
Mdm2-MdmX inh – inhibitors of human Mdm2/MdmX interaction; SaOS-2 split-luciferase Mdm2/MdmX complementation, luminescence; inhibition, % at 8 µM; O15151+Q00987; 330,000 compounds, 3% hits; AID 485346;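 active = inhibition of at least 50% at 8 µM in the primary screen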
Target sequence (O15151 whole entry, looked up): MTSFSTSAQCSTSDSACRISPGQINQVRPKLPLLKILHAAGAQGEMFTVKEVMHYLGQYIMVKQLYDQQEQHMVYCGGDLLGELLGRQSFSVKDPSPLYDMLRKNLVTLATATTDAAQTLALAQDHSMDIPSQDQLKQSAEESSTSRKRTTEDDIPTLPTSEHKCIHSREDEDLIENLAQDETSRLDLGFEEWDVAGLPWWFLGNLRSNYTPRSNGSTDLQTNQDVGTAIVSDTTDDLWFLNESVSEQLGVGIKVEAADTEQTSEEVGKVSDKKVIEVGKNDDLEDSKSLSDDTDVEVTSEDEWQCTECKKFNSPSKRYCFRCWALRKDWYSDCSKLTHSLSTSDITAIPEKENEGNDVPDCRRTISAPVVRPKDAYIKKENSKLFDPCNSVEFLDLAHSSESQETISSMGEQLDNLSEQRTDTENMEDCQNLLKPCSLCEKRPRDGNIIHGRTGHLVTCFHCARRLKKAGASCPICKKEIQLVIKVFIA
Target sequence (Q00987 whole entry, looked up): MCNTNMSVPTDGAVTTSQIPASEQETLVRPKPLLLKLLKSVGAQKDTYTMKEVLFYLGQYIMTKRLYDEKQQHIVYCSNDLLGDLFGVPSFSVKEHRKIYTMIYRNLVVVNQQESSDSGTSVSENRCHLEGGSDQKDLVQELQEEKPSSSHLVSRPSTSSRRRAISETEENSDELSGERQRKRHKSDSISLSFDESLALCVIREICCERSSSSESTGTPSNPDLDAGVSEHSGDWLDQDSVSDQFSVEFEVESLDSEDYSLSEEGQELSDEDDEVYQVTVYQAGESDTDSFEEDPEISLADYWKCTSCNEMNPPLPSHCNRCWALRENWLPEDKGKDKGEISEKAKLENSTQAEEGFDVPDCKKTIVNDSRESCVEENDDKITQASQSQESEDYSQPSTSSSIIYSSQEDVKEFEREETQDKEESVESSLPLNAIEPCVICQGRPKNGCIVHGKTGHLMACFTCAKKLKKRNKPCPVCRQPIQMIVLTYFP
Calb FLC – affects C. albicans growth with fluconazole; C. albicans CaCi-2 (fluconazole-resistant clinical isolate) + fluconazole, Alamar Blue growth, 48 h; growth inhibition, % (concentration not given with the values); 300,000 compounds, 0.57% hits;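 active = growth inhibition above about 58% in most replicates, limit read from the data, passing the limit was not always enough; inconclusive = exactly half the replicates above a set limit; inactive = most replicates below a set limit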;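 also: all wells also contain fluconazole at 8 µg/ml as a sub-toxic cotreatment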
Mdm2-MdmX conf – human Mdm2/MdmX binding inhibition, confirmed | shares compounds with Mdm2-MdmX inh | luminescent assay | inhibition, % at 8 µM | 10,000 compounds, 55% hits | AID 489028; in the data active = inhibition above about 40%
FLuc counter – counter-screen for Mdm2/MdmX inhibitors: full-length luciferase; SaOS-2 full-length luciferase counterscreen, luminescence; AID 504607; inhibition, % at 8 µM; 6,200 compounds, 77% hits; shares compounds with Mdm2-MdmX inh;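 active = mean inhibition at 8 µM reaching about 37%, which flags the compound as non-specific, limit read from the data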;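 also: p53-null SaOS-2 cells with luciferase driven by a doxycycline-inducible promoter; compound on cells about two nights before reading with doxycycline added after day one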
Each line names hits and unclear results; the compound was inactive in the other large screens (follow-up assays come after a bar, where shown).

Cn1nccc1C(=O)N/N=C/c1c(O)ccc2ccccc12	Beta apoptosis 100.0, Mdm2-MdmX inh 81.8 | Mdm2-MdmX conf 80.0 | FLuc counter inactive
CC(C)C[C@H](NC(=O)c1[nH]cnc1C(=O)Nc1ccc(CNC(=O)OC(C)(C)C)cc1)C(=O)OC(C)(C)C	Mdm2-MdmX inh 53 | Mdm2-MdmX conf inactive
CCOc1ccc(/C(C)=N/N2C(=O)C(CC(=O)Nc3ccc(OC)cc3[N+](=O)[O-])SC2=Nc2cccc(C)c2C)cc1 (configuration not stated)	none
Cn1c(SCC(=O)Nc2cccc(F)c2)nc2c(c1=O)SCC2	none
Cc1ccc(-n2c(C)c([N+](=O)[O-])c3ccc(O)cc32)cc1	none | Mdm2-MdmX conf 65 | FLuc counter inactive
CCCCCOc1ccc(C(=O)CCC(=O)NC(C)c2ccc(S(N)(=O)=O)cc2)cc1 (configuration not stated)	none (no result: SKKanGAS inh, T cruzi inh, Calb FLC)
O=C(NCc1cccnc1)c1ccc(COc2ccc(Cl)cc2)cc1	none
Cc1ccc2c(c1)-c1c(ssc1=S)C(C)(C)N2C(=O)c1ccco1	Mdm2-MdmX inh 57 | Mdm2-MdmX conf inactive
COc1ccc([C@H]2CC(=O)C=C(c3cccc(OC(F)(F)F)c3)C2)cc1	none (no result: SKKanGAS inh, T cruzi inh, Calb FLC)
CCOC(=O)C1CCCN(C(=O)Cc2c(C(=O)O)[nH]c3ccccc23)C1 (configuration not stated)	none
NC(=O)Cn1nc(-c2ccccc2)nc1-c1ccccc1	none
Cc1noc(NS(=O)(=O)c2ccc(NC(=O)c3cc4ccccc4o3)cc2)c1C	none (no result: SKKanGAS inh, T cruzi inh, Calb FLC)
COc1ccc(CCNc2cc(C)nc3c(-c4ccccc4OC)cnn23)cc1OC	none
CCC(C)[C@H](NC(=O)N1CC(=O)Nc2ccccc21)C(=O)N1CCC(C(=O)O)CC1 (some centres not stated)	none
Cc1cc(Br)cc(Cl)c1OC(=O)c1ccncc1	none
COc1ccc(C(=O)Nc2ccc3nc(N4CCN(C)CC4)cc(C)c3c2)c(OC)c1	none
CCCCN(C)CCNC(=O)c1cc(-c2cccnc2)nc2ccc(S(=O)(=O)N3CCC(C)CC3)cc12	Mdm2-MdmX inh 96 | Mdm2-MdmX conf inactive
COc1ccc(-c2nn(-c3ccccc3)cc2/C=N/Nc2ccc(S(N)(=O)=O)cc2[N+](=O)[O-])cc1OC	Mdm2-MdmX inh 65 (no result: Beta apoptosis) | Mdm2-MdmX conf inactive
CC(=O)Nc1ccc(C(=O)CCl)cc1	Mdm2-MdmX inh 67 (no result: SKKanGAS inh, T cruzi inh, Calb FLC) | Mdm2-MdmX conf inactive
O=C(O)CCCn1nc(-c2ccccc2)c2ccccc21	none
Cc1ccc(-n2nnnc2SCC(=O)Nc2ccc3c(c2)COC3=O)cc1C	Mdm2-MdmX inh 51 | Mdm2-MdmX conf inactive
CC(C(=O)NCCCc1ccccc1)n1cccc1C(=O)c1ccccc1 (configuration not stated)	none
Cc1cccc(NC(=O)CSc2nnc(CNC(=O)c3ccco3)o2)c1	none
O=[N+]([O-])c1ccc(-c2ccc(/C=N/Nc3nc(N4CCCCC4)nc(N4CCCCC4)n3)o2)cc1	Mdm2-MdmX inh 77.5, Calb FLC inconclusive (no result: Beta apoptosis, CSC inhib) | Mdm2-MdmX conf inactive | FLuc counter 74.7
COc1ccccc1/C=N\NC(=O)c1c(C)nc2ccc(Cl)cn12	none
COc1cc2c(ccc3cc(OC)c(OC)c(O)c32)cc1O	Mdm2-MdmX inh 73.6 | Mdm2-MdmX conf inactive | FLuc counter inactive
C=CCn1c(O)c(N=NC(=S)Nc2ccccc2F)c2cc(S(=O)(=O)N3CCOCC3)ccc21	T cruzi inh 58, Mdm2-MdmX inh 64 | Mdm2-MdmX conf 44 | FLuc counter 50
CCCC(=O)Nc1ccc2c(c1)C(=O)NC2=O	none
O=C(Nc1nc(-c2ccccn2)cs1)c1ccccc1-n1cnnn1	T cruzi inh 63.0, Beta apoptosis 78.4, Mdm2-MdmX inh 71.7 | Mdm2-MdmX conf 74.8 | FLuc counter inactive
CCOc1ccc(S(=O)(=O)NN=C(C)c2cccnc2)cc1	none (no result: SKKanGAS inh, T cruzi inh, Calb FLC)
CC(=O)Nc1ccc(NC(=O)C2CC(=O)N(Cc3ccco3)C2)cc1 (configuration not stated)	none (no result: SKKanGAS inh, T cruzi inh, Beta apoptosis, CSC inhib, Calb FLC)
CCCc1cc(C(=O)Nc2sc(C)c(CC)c2C#N)no1	none
O=C(CCC1CCCN(C(=O)c2cc3ccccc3o2)C1)NCc1ccc(F)c(F)c1 (configuration not stated)	none (no result: Mdm2-MdmX inh)
Cc1ccc2[nH]c(=O)c(C3C(C#N)=C(N)Oc4c3ccc3cccnc43)cc2c1 (configuration not stated)	Beta apoptosis 91, Mdm2-MdmX inh 57, Calb FLC 99 | Mdm2-MdmX conf 42 | FLuc counter 44
COc1cccc(C(=O)N/N=C(/c2ccccc2)c2ccccn2)c1	SKKanGAS inh 56, T cruzi inh 55, Beta apoptosis 101, Mdm2-MdmX inh 84 | Mdm2-MdmX conf 79 | FLuc counter 39
NS(=O)(=O)c1cc(C(=O)OCC(=O)Nc2ccc3[nH]c(=O)[nH]c3c2)ccc1Cl	none (no result: SKKanGAS inh, T cruzi inh, Calb FLC)
Cc1ccc2cc(C#N)c(SCc3nnc(-c4ccccc4[N+](=O)[O-])o3)nc2c1	Mdm2-MdmX inh 87.1 | Mdm2-MdmX conf 78.7 | FLuc counter 72.3
O=C(Nc1nc(-c2ccccc2)cs1)C1COc2ccccc2O1 (configuration not stated)	none
CSc1ccc(CN(C)C(=O)COc2ccc(C(=O)c3ccccc3)cc2)cc1	Mdm2-MdmX inh 65.4 | Mdm2-MdmX conf 59.4 | FLuc counter 96.4
C/C(CC(C)(C)C1CCCCC1)=N\NC(N)=S	T cruzi inh 55.8, Mdm2-MdmX inh 56.2, Calb FLC 104.4 (no result: Beta apoptosis, CSC inhib) | Mdm2-MdmX conf inactive
CCc1cccc(N=c2c([N+](=O)[O-])nn(-c3ccc4c(c3)OCCO4)n2O)c1	T cruzi inh 70, Mdm2-MdmX inh 73 | Mdm2-MdmX conf 77 | FLuc counter 62
COc1cc(C)c(C(=O)CC(=O)c2c(C)cc(OC)cc2C)c(C)c1	SKKanGAS inh 96, T cruzi inh 66, Beta apoptosis 75, CSC inhib 132, Mdm2-MdmX inh 51 | Mdm2-MdmX conf inactive
CCOc1ccccc1NC(=O)C(=O)N/N=C/c1cc(Br)ccc1O	T cruzi inh 63, Beta apoptosis 88, Mdm2-MdmX inh 76, Calb FLC 108 | Mdm2-MdmX conf 83 | FLuc counter 39
Cc1ccc(C(=O)NNC(=O)COC(=O)COc2ccccc2C#N)cc1	none (no result: SKKanGAS inh, T cruzi inh, Beta apoptosis, CSC inhib, Calb FLC)
Cc1cc(NC(=O)CCC(=O)N(CCC(C)C)C(C(=O)NCC2CCCO2)c2ccccc2C)no1 (configuration not stated)	none
CNC(=O)NC(=O)CSc1ccc(S(=O)(=O)N2CCOCC2)cn1	none (no result: SKKanGAS inh, T cruzi inh, Calb FLC)
Oc1c(I)cc(Cl)c2cccnc12	SKKanGAS inh 100, CSC inhib 84, Mdm2-MdmX inh 92 (no result: Calb FLC) | Mdm2-MdmX conf 58 | FLuc counter 51
O=C(Nc1ccc(-c2nc3ncccc3o2)cc1)c1ccc([N+](=O)[O-])o1	Mdm2-MdmX inh 55 | Mdm2-MdmX conf 49 | FLuc counter 54
Cc1cc(Nc2ccc(Cl)cc2)nc(-c2ccccc2O)n1	none
